Measurements as given in ChEMBL document CHEMBL3739255, “Novel Series of Dihydropyridinone P2X7 Receptor Antagonists” (J Med Chem, 2015).

Columns and labels:
[1] = molecular target: Prostaglandin E2 receptor EP4 subtype (Homo sapiens) (UniProt P35408); assay: Inhibition of human prostanoid EP4 receptor at 10 uM by radioligand binding assay
Procedure, shortened: (§1)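 Outsourced broad receptor-screening panel of 78 targets, each tested at a single 10 uM concentration; read-out is percent inhibition. Detailed conditions are given only in the Supporting Information.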

[2] = molecular target: Histamine H1 receptor (Homo sapiens) (UniProt P35367); assay: Inhibition of human histamine H1 receptor at 10 uM; procedure, shortened: as §1
[3] = molecular target: Melanocortin receptor 4 (Homo sapiens) (UniProt P32245); assay: Inhibition of human MC4 receptor at 10 uM
Procedure, shortened: (§2)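 Commercial receptor scan across a 78-target panel, with percent inhibition measured at a test concentration of 10 uM.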

[4] = molecular target: 5-hydroxytryptamine receptor 7 (Homo sapiens) (UniProt P34969); assay: Inhibition of human 5-HT7 receptor at 10 uM by radioligand binding assay; procedure, shortened: as §2
Rattus norvegicus [5] = organism: Rattus norvegicus; assay: Inhibition of rat Voltage-gated potassium channel at 10 uM; procedure, shortened: as §1
P2X purinoceptor 4 = P2X purinoceptor 4 (Homo sapiens, UniProt Q99571); assay: Inhibition of P2X4R (unknown origin)
Procedure, shortened: (§3)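 Selectivity at other P2X receptor subtypes, read as IC50 in a FLIPR Ca2+ flux assay.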

Rattus norvegicus [6] = organism: Rattus norvegicus; assay: Inhibition of rat P2X purinoceptor at 10 uM by radioligand binding assay; procedure, shortened: as §1
[7] = molecular target: Beta-2 adrenergic receptor (Homo sapiens) (UniProt P07550); assay: Inhibition of human beta2-adrenoceptor at 10 uM by radioligand binding assay; procedure, shortened: as §1
[8] = molecular target: Mu-type opioid receptor (Homo sapiens) (UniProt P35372); assay: Inhibition of human mu opioid receptor at 10 uM by radioligand binding assay; procedure, shortened: as §1
[9] = Half life in rat at 0.5 mg/kg, iv administered as single dose; type: ADME, organism-based; conditions: in vivo
Procedure, shortened: (§4)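 Single-dose rat PK: iv at 0.5 mg/kg and po at 2 mg/kg. n ≥ 2 animals per time point. Oral AUC normalized to dose; clearance, Vdss and half-life taken from the iv arm.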

[10] = molecular target: Beta-1 adrenergic receptor (Homo sapiens) (UniProt P08588); assay: Inhibition of human beta1-adrenoceptor at 10 uM by radioligand binding assay; procedure, shortened: as §1
Rattus norvegicus [11] = organism: Rattus norvegicus; assay: Inhibition of rat sodium channel site 2 at 10 uM by radioligand binding assay
Procedure, shortened: (§5)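 Single-concentration screen at 10 uM in a commercial 78-receptor panel run by CEREP; results are given as % inhibition.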

[12] = molecular target: Nociceptin receptor (Homo sapiens) (UniProt P41146); assay: Inhibition of human ORL1 receptor at 10 uM by radioligand binding assay; procedure, shortened: as §2
[13] = molecular target: Adrenergic receptor alpha-2 (Rattus norvegicus) (UniProt P22086+P19328+P22909); assay: Inhibition of rat alpha2-adrenoceptor at 10 uM; procedure, shortened: as §1
[14] = molecular target: Vasopressin V1a receptor (Homo sapiens) (UniProt P37288); assay: Inhibition of human vasopressin V1a receptor at 10 uM by radioligand binding assay; procedure, shortened: as §1
[15] = molecular target: Adrenergic receptor alpha-1 (Rattus norvegicus) (UniProt P15823+P23944+P43140); assay: Inhibition of rat alpha1-adrenoceptor at 10 uM; procedure, shortened: as §1
[16] = Oral bioavailability in rat at 2 mg/kg administered as single dose; type: ADME, organism-based; conditions: in vivo
Procedure, shortened: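 Rats given a single dose, iv 0.5 mg/kg or po 2 mg/kg, with n ≥ 2 per time point. Bioavailability is derived from the po and iv exposures. Vdss is reported in L/kg.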

[17] = molecular target: Substance-P receptor (Homo sapiens) (UniProt P25103); assay: Inhibition of human NK1 receptor at 10 uM by radioligand binding assay; procedure, shortened: as §2
[18] = Binding affinity to Cytochrome P450 in rat liver microsomes at 10 uM incubated for 30 mins; type: ADME; conditions: 0.5 h
Procedure, shortened: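 Covalent binding in rat and human liver microsomes, run both without and with NADPH.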

[19] = molecular target: 5-hydroxytryptamine receptor 2B (Homo sapiens) (UniProt P41595); assay: Inhibition of human 5-HT2B receptor at 10 uM by radioligand binding assay; procedure, shortened: as §2
[20] = molecular target: Neuropeptide Y receptor type 2 (Homo sapiens) (UniProt P49146); assay: Inhibition of human neuropeptide Y2 receptor at 10 uM by radioligand binding assay; procedure, shortened: as §1
[21] = molecular target: Galanin receptor type 2 (Homo sapiens) (UniProt O43603); assay: Inhibition of human galanin receptor 2 at 10 uM by radioligand binding assay; procedure, shortened: as §1
[22] = molecular target: Small conductance calcium-activated potassium channel (Rattus norvegicus) (UniProt P70604+P70606+P70605); assay: Inhibition of rat small conductance calcium-activated potassium channel at 10 uM by radioligand binding assay; type: protein assay; procedure, shortened: as §5
[23] = molecular target: Cannabinoid receptor 1 (Homo sapiens) (UniProt P21554); assay: Inhibition of human CB1 receptor at 10 uM by radioligand binding assay; procedure, shortened: as §2
P2X purinoceptor 1 = P2X purinoceptor 1 (Homo sapiens, UniProt P51575); assay: Inhibition of P2X1R (unknown origin); procedure, shortened: as §3
[24] = molecular target: Prostacyclin receptor (Homo sapiens) (UniProt P43119); assay: Inhibition of human prostanoid IP1 receptor at 10 uM; type: functional; procedure, shortened: as §1
Rattus norvegicus [25] = organism: Rattus norvegicus; assay: Inhibition of rat bombesin receptor at 10 uM; procedure, shortened: as §5
[26] = molecular target: 5-hydroxytryptamine receptor 1B (Homo sapiens) (UniProt P28222); assay: Inhibition of human 5-HT1B receptor at 10 uM by radioligand binding assay; procedure, shortened: as §2
[27] = Cmax in rat at 2 mg/kg, po administered as single dose; type: ADME, organism-based; parameters: dose 2 mg/kg, route oral; conditions: in vivo; procedure, shortened: as §4
Plasma = assay: Drug metabolism in cynomolgus monkey plasma assessed as hydrolysis of amide bond at 10 mg/kg; type: ADME, organism-based, Macaca fascicularis; conditions: in vivo
[28] = molecular target: D(1B) dopamine receptor (Homo sapiens) (UniProt P21918); assay: Inhibition of human dopamine D5 receptor at 10 uM; procedure, shortened: as §1
[29] = molecular target: Vasoactive intestinal polypeptide receptor 1 (Homo sapiens) (UniProt P32241); assay: Inhibition of human VP1 receptor at 10 uM by radioligand binding assay; procedure, shortened: as §1
Rattus norvegicus [30] = organism: Rattus norvegicus; assay: Inhibition of rat P2Y purinoceptor at 10 uM by radioligand binding assay; procedure, shortened: as §1
[31] = molecular target: Thromboxane A2 receptor (Homo sapiens) (UniProt P21731); assay: Inhibition of human TP prostanoid receptor at 10 uM by radioligand binding assay; procedure, shortened: as §1
[32] = molecular target: Type-2 angiotensin II receptor (Homo sapiens) (UniProt P50052); assay: Inhibition of human angiotensin 2 receptor 2 at 10 uM; procedure, shortened: as §1
[33] = molecular target: Histamine H2 receptor (Homo sapiens) (UniProt P25021); assay: Inhibition of human histamine H2 receptor at 10 uM; procedure, shortened: as §1
Rattus norvegicus [34] = organism: Rattus norvegicus; assay: Inhibition of rat GABA-chloride channel receptor at 10 uM by radioligand binding assay; procedure, shortened: as §1
Liver microsome [35] = assay: Drug metabolism in human liver microsomes assessed as hydrolysis of amide bond; type: ADME
[36] = molecular target: Adenosine receptor A2a (Homo sapiens) (UniProt P29274); assay: Inhibition of human adenosine A2A receptor at 10 uM by radioligand binding assay; procedure, shortened: as §1
[37] = molecular target: D(2) dopamine receptor (Homo sapiens) (UniProt P14416); assay: Inhibition of human dopamine D2S receptor at 10 uM; procedure, shortened: as §1
Liver microsome [38] = assay: Drug metabolism in human liver microsomes assessed as GSH adduct UV peak area at 20 uM preincubated for 5 mins followed by NADPH addition measured after 60 mins by LC/MS/MS analysis relative to total area of GSH adduct, other metabolites, parent compound; type: ADME; conditions: 1 h, BLD = below limit of detection

Sequence of Adenosine receptor A2a (Homo sapiens) (P29274 whole entry): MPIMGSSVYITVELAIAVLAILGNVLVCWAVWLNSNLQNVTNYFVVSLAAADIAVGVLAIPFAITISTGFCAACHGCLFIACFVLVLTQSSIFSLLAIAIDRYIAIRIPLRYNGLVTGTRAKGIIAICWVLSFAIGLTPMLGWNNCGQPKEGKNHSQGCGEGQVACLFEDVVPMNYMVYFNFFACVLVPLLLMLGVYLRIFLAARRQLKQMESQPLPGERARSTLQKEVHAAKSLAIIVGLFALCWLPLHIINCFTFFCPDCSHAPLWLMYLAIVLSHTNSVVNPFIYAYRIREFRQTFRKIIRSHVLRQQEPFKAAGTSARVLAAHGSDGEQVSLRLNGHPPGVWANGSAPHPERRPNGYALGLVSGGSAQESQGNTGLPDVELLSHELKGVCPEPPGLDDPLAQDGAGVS
Sequence of Thromboxane A2 receptor (Homo sapiens) (P21731 whole entry): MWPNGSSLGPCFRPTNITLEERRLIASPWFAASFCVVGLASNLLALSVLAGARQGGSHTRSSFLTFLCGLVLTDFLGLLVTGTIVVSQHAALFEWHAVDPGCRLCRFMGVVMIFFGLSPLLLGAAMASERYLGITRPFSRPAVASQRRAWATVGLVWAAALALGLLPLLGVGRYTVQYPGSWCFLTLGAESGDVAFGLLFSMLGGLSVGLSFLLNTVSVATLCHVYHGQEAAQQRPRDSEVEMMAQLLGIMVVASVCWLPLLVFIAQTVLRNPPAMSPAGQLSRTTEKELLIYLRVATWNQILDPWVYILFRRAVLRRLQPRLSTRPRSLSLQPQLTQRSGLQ
Sequence of Nociceptin receptor (Homo sapiens) (P41146 whole entry): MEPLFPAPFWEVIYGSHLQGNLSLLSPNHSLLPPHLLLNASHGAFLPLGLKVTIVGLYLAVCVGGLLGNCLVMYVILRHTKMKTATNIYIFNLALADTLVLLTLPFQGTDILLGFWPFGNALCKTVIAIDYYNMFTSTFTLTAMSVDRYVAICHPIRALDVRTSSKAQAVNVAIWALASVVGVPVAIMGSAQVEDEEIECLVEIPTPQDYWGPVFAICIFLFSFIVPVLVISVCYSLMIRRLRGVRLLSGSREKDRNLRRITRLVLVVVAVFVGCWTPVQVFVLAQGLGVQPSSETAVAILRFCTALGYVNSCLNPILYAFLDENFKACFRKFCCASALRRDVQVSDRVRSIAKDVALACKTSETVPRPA
Sequence of D(2) dopamine receptor (Homo sapiens) (P14416 whole entry): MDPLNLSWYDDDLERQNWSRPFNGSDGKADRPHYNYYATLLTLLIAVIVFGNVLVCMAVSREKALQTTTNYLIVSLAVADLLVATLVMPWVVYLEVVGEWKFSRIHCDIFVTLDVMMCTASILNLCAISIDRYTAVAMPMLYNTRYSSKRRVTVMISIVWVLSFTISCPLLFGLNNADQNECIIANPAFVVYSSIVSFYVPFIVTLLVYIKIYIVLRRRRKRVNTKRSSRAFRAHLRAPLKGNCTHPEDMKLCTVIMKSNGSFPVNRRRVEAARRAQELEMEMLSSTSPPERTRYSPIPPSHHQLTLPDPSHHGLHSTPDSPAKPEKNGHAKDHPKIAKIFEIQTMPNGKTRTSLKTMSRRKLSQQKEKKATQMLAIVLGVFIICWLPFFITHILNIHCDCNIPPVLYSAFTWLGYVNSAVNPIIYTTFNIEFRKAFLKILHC
Sequence of Vasopressin V1a receptor (Homo sapiens) (P37288 whole entry, looked up): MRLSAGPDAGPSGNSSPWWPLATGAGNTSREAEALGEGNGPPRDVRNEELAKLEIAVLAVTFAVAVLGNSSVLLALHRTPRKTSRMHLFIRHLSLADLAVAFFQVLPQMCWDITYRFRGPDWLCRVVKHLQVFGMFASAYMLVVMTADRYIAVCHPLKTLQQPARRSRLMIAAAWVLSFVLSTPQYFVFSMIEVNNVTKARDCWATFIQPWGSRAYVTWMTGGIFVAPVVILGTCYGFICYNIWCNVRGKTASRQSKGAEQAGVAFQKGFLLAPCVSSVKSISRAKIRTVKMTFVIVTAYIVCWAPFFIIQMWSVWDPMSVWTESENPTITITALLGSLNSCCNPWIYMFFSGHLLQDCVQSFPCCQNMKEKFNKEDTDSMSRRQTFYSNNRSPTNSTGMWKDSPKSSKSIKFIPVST
Sequence of Galanin receptor type 2 (Homo sapiens) (O43603 whole entry): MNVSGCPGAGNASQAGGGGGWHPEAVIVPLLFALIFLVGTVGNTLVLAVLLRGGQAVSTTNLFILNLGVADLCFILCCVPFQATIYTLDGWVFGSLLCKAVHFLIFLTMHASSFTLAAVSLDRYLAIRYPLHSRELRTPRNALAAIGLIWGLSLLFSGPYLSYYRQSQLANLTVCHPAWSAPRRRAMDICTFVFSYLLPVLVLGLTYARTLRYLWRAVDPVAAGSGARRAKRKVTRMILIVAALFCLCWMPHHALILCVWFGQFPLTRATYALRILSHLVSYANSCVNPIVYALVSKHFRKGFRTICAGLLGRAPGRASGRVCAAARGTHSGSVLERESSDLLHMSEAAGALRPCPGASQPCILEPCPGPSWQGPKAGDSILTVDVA
Sequence of P2X purinoceptor 4 (Q99571 whole entry): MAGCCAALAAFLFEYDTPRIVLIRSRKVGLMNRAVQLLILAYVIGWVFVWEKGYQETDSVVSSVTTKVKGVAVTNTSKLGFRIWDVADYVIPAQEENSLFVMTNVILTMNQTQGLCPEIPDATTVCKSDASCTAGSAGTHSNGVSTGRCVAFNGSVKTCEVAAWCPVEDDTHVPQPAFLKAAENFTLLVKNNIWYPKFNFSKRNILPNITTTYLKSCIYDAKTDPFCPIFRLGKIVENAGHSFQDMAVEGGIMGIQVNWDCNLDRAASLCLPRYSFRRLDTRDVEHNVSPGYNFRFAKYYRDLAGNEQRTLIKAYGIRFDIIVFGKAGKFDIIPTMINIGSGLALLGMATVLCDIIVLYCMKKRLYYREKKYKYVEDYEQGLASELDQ
Sequence of 5-hydroxytryptamine receptor 1B (Homo sapiens) (P28222 whole entry): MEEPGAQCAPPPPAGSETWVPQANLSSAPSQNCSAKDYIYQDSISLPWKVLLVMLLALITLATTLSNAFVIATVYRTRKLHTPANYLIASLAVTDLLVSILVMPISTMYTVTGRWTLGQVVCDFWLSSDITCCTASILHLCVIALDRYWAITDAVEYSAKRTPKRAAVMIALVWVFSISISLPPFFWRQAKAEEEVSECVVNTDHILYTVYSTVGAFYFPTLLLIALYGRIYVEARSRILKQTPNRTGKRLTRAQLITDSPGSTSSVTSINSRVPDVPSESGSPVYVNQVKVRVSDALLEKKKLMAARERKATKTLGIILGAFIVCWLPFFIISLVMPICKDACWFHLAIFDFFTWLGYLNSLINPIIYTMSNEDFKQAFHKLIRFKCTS
Sequence of Neuropeptide Y receptor type 2 (Homo sapiens) (P49146 whole entry): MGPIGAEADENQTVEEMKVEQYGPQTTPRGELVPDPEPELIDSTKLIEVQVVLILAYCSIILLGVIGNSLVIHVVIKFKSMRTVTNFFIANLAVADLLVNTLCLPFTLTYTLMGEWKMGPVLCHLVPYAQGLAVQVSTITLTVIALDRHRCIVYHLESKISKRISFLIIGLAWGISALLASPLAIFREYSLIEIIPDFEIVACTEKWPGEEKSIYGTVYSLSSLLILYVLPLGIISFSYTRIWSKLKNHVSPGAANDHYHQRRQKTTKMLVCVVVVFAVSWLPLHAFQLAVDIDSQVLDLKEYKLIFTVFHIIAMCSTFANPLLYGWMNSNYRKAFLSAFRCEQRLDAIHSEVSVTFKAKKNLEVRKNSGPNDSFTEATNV
Sequence of Cannabinoid receptor 1 (Homo sapiens) (P21554 whole entry): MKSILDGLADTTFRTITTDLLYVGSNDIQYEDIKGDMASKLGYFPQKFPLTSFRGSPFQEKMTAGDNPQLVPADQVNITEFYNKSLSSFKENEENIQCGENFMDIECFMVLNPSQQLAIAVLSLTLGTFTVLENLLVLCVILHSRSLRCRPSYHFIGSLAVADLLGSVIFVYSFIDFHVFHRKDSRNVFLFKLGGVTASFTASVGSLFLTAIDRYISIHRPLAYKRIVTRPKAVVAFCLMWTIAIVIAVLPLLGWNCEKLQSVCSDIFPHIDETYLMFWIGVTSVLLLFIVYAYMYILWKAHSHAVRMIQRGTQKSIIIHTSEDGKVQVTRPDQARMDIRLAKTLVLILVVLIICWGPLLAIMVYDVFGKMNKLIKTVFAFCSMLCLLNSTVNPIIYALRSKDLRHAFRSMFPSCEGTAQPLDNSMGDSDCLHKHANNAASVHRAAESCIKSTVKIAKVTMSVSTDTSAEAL
Sequence of 5-hydroxytryptamine receptor 7 (Homo sapiens) (P34969 whole entry): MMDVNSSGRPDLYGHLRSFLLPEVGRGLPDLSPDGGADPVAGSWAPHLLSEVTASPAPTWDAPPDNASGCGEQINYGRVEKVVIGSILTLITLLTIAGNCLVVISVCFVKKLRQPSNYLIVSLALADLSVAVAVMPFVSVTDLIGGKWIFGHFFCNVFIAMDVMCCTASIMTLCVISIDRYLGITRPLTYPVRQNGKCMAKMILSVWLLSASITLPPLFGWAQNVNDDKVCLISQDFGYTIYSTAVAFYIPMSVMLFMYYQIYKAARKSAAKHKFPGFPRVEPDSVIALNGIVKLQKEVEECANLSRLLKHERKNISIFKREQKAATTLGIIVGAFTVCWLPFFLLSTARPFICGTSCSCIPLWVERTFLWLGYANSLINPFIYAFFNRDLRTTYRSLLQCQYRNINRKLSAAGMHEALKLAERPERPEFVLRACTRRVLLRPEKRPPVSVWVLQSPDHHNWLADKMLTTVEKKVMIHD
Sequence of Mu-type opioid receptor (Homo sapiens) (P35372 whole entry): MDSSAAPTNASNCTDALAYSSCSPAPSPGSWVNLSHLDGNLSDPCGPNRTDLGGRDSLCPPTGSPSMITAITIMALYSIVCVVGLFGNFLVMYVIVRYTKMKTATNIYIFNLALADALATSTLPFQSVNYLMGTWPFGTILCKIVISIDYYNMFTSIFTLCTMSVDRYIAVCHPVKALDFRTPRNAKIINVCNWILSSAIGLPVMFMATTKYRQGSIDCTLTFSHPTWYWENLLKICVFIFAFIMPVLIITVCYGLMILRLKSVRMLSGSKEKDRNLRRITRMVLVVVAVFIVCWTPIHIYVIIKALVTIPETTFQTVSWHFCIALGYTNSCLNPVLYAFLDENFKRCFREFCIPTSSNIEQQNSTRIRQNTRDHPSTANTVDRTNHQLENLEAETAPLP

SMILES: Cc1cc(Cl)c(OCCO)cc1NC(=O)C1=CNC(=O)C[C@H]1c1ccc(F)cc1
- inhibition [1]: < 30%
- inhibition [2]: < 30%
- inhibition [3]: < 30%
- inhibition [4]: < 30%
- inhibition (Rattus norvegicus [5]): < 30%
- IC50 (P2X purinoceptor 4): > 10 µM
- inhibition (Rattus norvegicus [6]): < 30%
- inhibition [7]: < 30%
- inhibition [8]: < 30%
- half-life [9]: 4 h
- inhibition [10]: < 30%
- inhibition (Rattus norvegicus [11]): < 30%
- inhibition [12]: < 30%
- inhibition [13]: < 30%
- inhibition [14]: < 30%
- inhibition [15]: < 30%
- bioavailability [16]: 74%
- inhibition [17]: < 30%
- PB [18]: Not Active
- inhibition [19]: < 30%
- inhibition [20]: < 30%
- inhibition [21]: < 30%
- inhibition [22]: < 30%
- inhibition [23]: < 30%
- IC50 (P2X purinoceptor 1): > 10 µM
- inhibition [24]: < 30%
- inhibition (Rattus norvegicus [25]): < 30%
- inhibition [26]: < 30%
- Cmax [27]: 330 ng/mL
- Stability (Plasma): Stable
- inhibition [28]: < 30%
- inhibition [29]: < 30%
- inhibition (Rattus norvegicus [30]): < 30%
- inhibition [31]: < 30%
- inhibition [32]: < 30%
- inhibition [33]: < 30%
- inhibition (Rattus norvegicus [34]): < 30%
- Stability (Liver microsome [35]): Stable
- inhibition [36]: < 30%
- inhibition [37]: < 30%
- Drug metabolism (Liver microsome [38]): BLD
